32 molecules from ChEMBL document CHEMBL3861998, “Development of 6-arylcoumarins as nonsteroidal progesterone antagonists. Structure-activity relationships and fluorescence properties” (Bioorg Med Chem, 2016) can be followed below.

Series [1] concerns the target T1, Progesterone receptor (Homo sapiens, UniProt P06401).
T1 sequence (P06401 whole entry): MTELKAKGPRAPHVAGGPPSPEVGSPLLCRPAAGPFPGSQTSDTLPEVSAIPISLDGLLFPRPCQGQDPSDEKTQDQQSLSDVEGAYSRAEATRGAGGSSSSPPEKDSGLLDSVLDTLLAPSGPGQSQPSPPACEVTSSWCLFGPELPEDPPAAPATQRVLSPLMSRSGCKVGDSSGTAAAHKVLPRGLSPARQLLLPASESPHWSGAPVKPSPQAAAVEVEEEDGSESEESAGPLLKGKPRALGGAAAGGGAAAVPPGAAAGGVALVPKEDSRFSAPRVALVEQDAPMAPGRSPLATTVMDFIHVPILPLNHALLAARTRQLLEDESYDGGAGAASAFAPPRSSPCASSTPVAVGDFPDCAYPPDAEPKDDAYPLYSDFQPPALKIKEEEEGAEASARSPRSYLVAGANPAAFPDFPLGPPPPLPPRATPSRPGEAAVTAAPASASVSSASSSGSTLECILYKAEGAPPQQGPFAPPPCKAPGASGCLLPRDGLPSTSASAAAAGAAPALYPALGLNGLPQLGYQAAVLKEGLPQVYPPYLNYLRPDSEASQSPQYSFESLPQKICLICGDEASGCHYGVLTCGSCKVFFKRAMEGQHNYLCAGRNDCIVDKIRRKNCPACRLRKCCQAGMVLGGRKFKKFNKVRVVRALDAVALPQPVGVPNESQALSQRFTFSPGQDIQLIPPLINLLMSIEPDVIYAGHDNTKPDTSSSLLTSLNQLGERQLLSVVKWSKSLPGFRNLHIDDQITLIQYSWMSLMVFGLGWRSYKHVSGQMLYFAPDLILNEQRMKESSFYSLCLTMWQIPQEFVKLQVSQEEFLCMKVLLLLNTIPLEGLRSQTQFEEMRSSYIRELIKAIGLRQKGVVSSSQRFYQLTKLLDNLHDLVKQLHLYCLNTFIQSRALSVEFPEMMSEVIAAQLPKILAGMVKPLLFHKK
Description: Antagonist activity at PR in human T47D cells assessed as inhibition of progesterone-induced alkaline phosphatase expression after 24 hrs by alkaline phopshatase assay. The series is classed as cell-based. Summed up: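 T-47D cells seeded at 10^4 cells/well and incubated overnight at 37°C, 5% CO₂. Fresh medium with compound added for 24 h. Cells fixed in 1.8% formalin in PBS and washed. Substrate was 1 mg/mL p-nitrophenyl phosphate in diethanolamine buffer, pH 9.0, 2 mM MgCl₂, for 2 h at room temperature in the dark. Stopped with 1 M NaOH; absorbance read at 405 nm.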

For series [2], the target named is T1, Progesterone receptor. As to the kind of experiment: Displacement of [1,2,6,7-3H]progesterone from recombinant human GST-tagged PR-LBD (675 to 933 residues) expressed in baculovirus-infected insect cells measured after 24 hrs by liquid scintillation counting method. In short, it runs like this:
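Incubated with 4 nM [³H]progesterone and compound (final DMSO 3%) for 24 h at 4°C in the dark. Nonspecific binding set with 200-fold excess unlabeled progesterone. Free ligand removed with dextran/γ-globulin-coated charcoal, 5 min at 4°C, then centrifuged; supernatant counted by liquid scintillation. Duplicates.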

The target in series [3] is T2, Androgen receptor (Mus musculus, UniProt P19091).
T2 sequence (P19091 whole entry): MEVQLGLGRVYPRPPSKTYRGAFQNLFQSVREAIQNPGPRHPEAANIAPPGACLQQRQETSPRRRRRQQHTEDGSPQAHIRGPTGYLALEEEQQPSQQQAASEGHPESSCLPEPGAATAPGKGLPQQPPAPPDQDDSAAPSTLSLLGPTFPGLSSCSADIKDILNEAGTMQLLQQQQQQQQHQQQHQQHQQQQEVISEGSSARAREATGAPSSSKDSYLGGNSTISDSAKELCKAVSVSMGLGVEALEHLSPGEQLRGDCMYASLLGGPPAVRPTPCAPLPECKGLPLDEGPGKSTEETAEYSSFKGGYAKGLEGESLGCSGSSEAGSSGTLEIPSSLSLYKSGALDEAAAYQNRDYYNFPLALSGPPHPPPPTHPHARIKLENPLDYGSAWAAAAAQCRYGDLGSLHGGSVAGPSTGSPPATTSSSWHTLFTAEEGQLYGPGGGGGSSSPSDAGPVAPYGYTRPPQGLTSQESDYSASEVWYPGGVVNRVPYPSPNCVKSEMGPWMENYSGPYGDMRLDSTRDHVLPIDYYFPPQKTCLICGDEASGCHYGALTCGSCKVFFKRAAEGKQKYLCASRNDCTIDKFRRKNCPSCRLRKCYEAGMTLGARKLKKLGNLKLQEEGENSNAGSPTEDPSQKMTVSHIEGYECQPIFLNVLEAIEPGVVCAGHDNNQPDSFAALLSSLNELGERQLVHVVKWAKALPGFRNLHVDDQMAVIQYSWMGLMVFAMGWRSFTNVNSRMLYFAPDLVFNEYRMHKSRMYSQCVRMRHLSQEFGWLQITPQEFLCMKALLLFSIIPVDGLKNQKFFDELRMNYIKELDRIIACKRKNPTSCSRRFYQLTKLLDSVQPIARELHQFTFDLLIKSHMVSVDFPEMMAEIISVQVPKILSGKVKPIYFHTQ
Description: Antagonist activity at AR in mouse SC3 cells assessed as inhibition of dihydrotestosterone-induced cell growth 10^-5 to 10^-7 M measured after 3 days by CCK8 assay. The series is classed as cell-based. The settings on record: sc-3, 72 h. Summed up: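 SC-3 cells maintained in MEMα with 2% FBS and 1 nM DHT, 37°C, 5% CO2. Seeded at 20,000 cells/mL in MEMα with 2% charcoal-stripped FBS and held 24 h. Serial dilutions of compound (DMSO control) added with 1 nM DHT, then 3 days at 37°C. WST-8 (CCK-8) added for 2 h, absorbance read at 450 nm. Triplicate or more.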

For series [4], the species on record is Mus musculus. As to the kind of experiment: Cytotoxicity against mouse SC3 cells assessed as effect on cell growth at 10^-5 to 10^-7 M after 3 days by CCK8 assay. The series is classed as toxicity. The settings on record: sc-3, 72 h. Summed up:
(§1)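 SC-3 cells kept in MEMα with 2% FBS and 1 nM DHT at 37°C, 5% CO₂. Trypsinized, diluted to 20,000 cells/mL in MEMα with 2% charcoal-stripped FBS, seeded and held 24 h. Serial dilutions of compound or DMSO control added with 1 nM DHT. Incubated 3 days at 37°C. Cell number read by WST-8 (CCK-8), 2 h, absorbance at 450 nm. Triplicate or more.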
In general terms: Formazan colour is commonly taken as a measure of viable cells.

The target of series [5] is T3, Glucocorticoid receptor (Homo sapiens, UniProt P04150).
T3 sequence (P04150 whole entry): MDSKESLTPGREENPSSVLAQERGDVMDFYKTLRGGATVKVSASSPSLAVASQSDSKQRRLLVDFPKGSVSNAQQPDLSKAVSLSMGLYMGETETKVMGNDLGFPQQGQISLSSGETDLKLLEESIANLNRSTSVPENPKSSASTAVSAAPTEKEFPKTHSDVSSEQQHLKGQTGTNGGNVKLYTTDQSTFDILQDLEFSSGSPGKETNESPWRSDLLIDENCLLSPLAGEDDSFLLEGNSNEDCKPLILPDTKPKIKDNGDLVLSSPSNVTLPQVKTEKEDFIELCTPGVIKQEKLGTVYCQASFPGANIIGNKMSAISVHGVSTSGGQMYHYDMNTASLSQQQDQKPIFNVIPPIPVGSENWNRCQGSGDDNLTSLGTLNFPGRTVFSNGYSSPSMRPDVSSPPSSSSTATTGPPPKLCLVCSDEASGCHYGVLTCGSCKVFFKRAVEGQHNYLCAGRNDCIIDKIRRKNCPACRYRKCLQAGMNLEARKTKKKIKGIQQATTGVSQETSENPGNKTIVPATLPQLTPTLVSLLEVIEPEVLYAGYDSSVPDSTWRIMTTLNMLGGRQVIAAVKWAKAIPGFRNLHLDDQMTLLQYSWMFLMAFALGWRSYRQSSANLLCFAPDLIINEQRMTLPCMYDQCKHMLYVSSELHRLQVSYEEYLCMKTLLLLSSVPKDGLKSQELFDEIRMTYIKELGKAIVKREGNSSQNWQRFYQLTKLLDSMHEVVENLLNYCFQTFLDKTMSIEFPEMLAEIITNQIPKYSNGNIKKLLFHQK
Description: Displacement of [3H]dexamethasone from human GR measured after 18 hrs by scintillation counting method. In short, it runs like this: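 hGR at 1.25 nM final in 50 mM KH₂PO₄ pH 7.4 with 10 mM sodium molybdate and 1 mM DTT. Incubated with 10^-9 M [³H]dexamethasone and compounds at 10^-7 to 10^-5 M, 0.4% DMSO, for 18 h. Nonspecific binding set with 10^-5 M triamcinolone acetonide. Bound ligand collected by vacuum filtration on glass-fiber filters and counted. Duplicates.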

For series [6], the target named is T2, Androgen receptor. As to the kind of experiment: Antagonist activity at AR in mouse SC3 cells assessed as inhibition of dihydrotestosterone-induced cell growth at 10^-5 M measured after 3 days by CCK8 assay. The series is classed as cell-based. The settings on record: sc-3, 72 h, 10 µM. Summed up: as §1

Each structure is given as a SMILES string.

Broadly, the IC50 is the point on the concentration scale where inhibition reaches its midpoint. Consider `CCN(CC)c1cc2oc(=O)ccc2cc1-c1ccc(C#N)n1CC`, for which the IC50 in series [1] amounted to 250 nM.

For the molecule `N#Cc1ccc(-c2ccc3oc(=O)ccc3c2)n1Cc1ccc([N+](=O)[O-])cc1`, the IC50 in series [1] is 450 nM.

Consider `N#Cc1ccc(-c2ccc3oc(=O)ccc3c2)n1Cc1ccc(F)cc1`, for which, in series [1], the IC50 was 210 nM.

Consider `N#Cc1ccc(-c2ccc3oc(=O)ccc3c2)n1CC1CCCCC1`, for which, in series [1], the IC50 came to 31 nM.

`COc1cc2oc(=O)cc(C)c2cc1-c1ccc(C#N)n1Cc1ccccc1`: in series [1], the IC50 came out at 230 nM.

Consider `CC(=O)c1ccc(-c2ccc3oc(=O)ccc3c2)s1`, for which the IC50 in series [1] worked out at 240 nM.

Take `N#Cc1ccc(-c2ccc3oc(=O)ccc3c2)n1Cc1ccccc1`: the values for the IC50 in series [2] and in series [1] were 790 nM and 56 nM, respectively.

In the case of `COc1cc2oc(=O)cc(C)c2cc1-c1ccc(C#N)n1Cc1ccc(C#N)cc1`, the IC50 in series [1] was 480 nM.

As to `Cc1ccc(-c2ccc3oc(=O)ccc3c2)s1`, the IC50 in series [1] amounted to 440 nM.

Regarding `N#Cc1ccc(-c2ccc3oc(=O)ccc3c2)n1Cc1ccc2ccccc2c1`, in series [1], the IC50 is 290 nM.

`N#Cc1ccc(-c2ccc3oc(=O)ccc3c2)[nH]1`: in series [1], the IC50 worked out at 140 nM.

As for `CCn1c(C#N)ccc1-c1cc2c(C)cc(=O)oc2cc1OC`, the IC50 in series [1] is 38 nM.

Take `CCn1c(C#N)ccc1-c1ccc2oc(=O)ccc2c1`: the IC50 in series [1] was determined as 220 nM.

With `COc1cc2oc(=O)cc(C)c2cc1-c1ccc(C#N)[nH]1`, the IC50 in series [1] amounted to 260 nM.

Turning to `O=c1ccc2cc(-c3sccc3Cl)ccc2o1`, the IC50 in series [1] came out at 230 nM.

Take `N#CCn1c(C#N)ccc1-c1ccc2oc(=O)ccc2c1`: the 50% inhibitory concentration (IC50) in series [1] was 15800 nM.

As to `CCCCCCn1c(C#N)ccc1-c1cc2c(C)cc(=O)oc2cc1OC`, the IC50 in series [1] was 180 nM.

Consider `CCN(CC)c1cc2oc(=O)ccc2cc1-c1ccc(C#N)n1CC#N`, for which, in series [1], the IC50 worked out at 850 nM.

As for `N#Cc1ccc(-c2ccc3oc(=O)ccc3c2)n1Cc1c(F)c(F)c(F)c(F)c1F`, the IC50 in series [1] came out at 190 nM.

Consider `Cc1cc(=O)oc2cc(O)c(-c3ccc(C#N)n3C)cc12`, for which the results for the IC50 in series [2] and in series [1] were 15700 nM and 300 nM, respectively.

Take `N#Cc1ccc(-c2ccc3oc(=O)ccc3c2)s1`: the IC50 in series [1] turned out to be 140 nM.

Regarding `CCN(CC)c1cc2oc(=O)ccc2cc1-c1ccc(C#N)[nH]1`, the IC50 in series [1] is 120 nM.

On to `CCCCCCn1c(C#N)ccc1-c1ccc2oc(=O)ccc2c1`, for which the IC50 turned out to be 160 nM in series [2] and 34 nM in series [1].

As to `COc1cc2oc(=O)cc(C)c2cc1-c1ccc(C#N)n1Cc1ccc(F)cc1`, in series [1], the IC50 turned out to be 570 nM.

`N#Cc1ccc(Cn2c(C#N)ccc2-c2ccc3oc(=O)ccc3c2)cc1`: the IC50 in series [1] was 290 nM.

In the case of `CC(C)(O)C(=O)Nc1ccc([N+](=O)[O-])c(C(F)(F)F)c1` [HYDROXYFLUTAMIDE], the “inhibition (INH)” value in series [3] is recorded as “Active”.

For `CCN(CC)c1cc2oc(=O)ccc2cc1-c1ccc(C#N)n1Cc1ccccc1`, in series [1], the half-maximal inhibitory concentration (IC50) stood at 580 nM.

For `CCN(CC)c1cc2oc(=O)ccc2cc1-c1ccc(C#N)n1C`, the Activity entry in series [4] is recorded as “Non-Toxic”. The IC50 in series [2] is 1360 nM; in series [1] it was 240 nM; in series [5], 10000 nM. Besides, the “inhibition (INH)” value in series [6] is “Active”.

As to `COc1cc2oc(=O)cc(C)c2cc1-c1ccc(C#N)n1C`, the Activity entry in series [4] is on record as “Non-Toxic”. The values for the IC50 in series [2] and in series [1] were 990 nM and 24 nM, respectively. Besides, the “inhibition (INH)” value in series [3] is “Active”.

For `N#Cc1ccc(-c2ccc3oc(=O)ccc3c2)n1Cc1cc(F)cc(F)c1`, in series [1], the IC50 is 160 nM.

With `COc1cc2oc(=O)cc(C)c2cc1-c1ccc(C#N)n1CC1CCCCC1`, the IC50 in series [1] was determined as 550 nM.

Turning to `Cc1ccsc1-c1ccc2oc(=O)ccc2c1`, in series [1], the half-maximal inhibitory concentration (IC50) was determined as 150 nM.
